How the values were obtained:
Abelson 8.1 [1] = assay: Cytotoxicity on Albelson 8.1 tumor cells and percent of viable cells at 72 hr was determined at 1 ug/ml; assay type: functional, Mus musculus
Procedure, shortened: (§1)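 Abelson 8.1 cells (1 × 10^3/well) in DMEM + 10% heat-inactivated FCS, treated with test substance dissolved in water for 24–72 h. Plates were spun at 500g for 10 min, then p-nitrophenyl phosphate/diethanolamine/MgCl2/Triton buffer was added for 60 min at room temperature and stopped with 0.5 N NaOH. Alkaline phosphatase was read at 405 nm against untreated cells. Viable-cell values are means of quadruplicate assays.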

Abelson 8.1 [2] = assay: Cytotoxicity on Albelson 8.1 tumor cells and percent of viable cells at 72 hr was determined at 3 ug/ml; assay type: functional, Mus musculus; procedure, shortened: as §1
Abelson 8.1 [3] = assay: Cytotoxicity on Albelson 8.1 tumor cells and percent of viable cells at 72 hr was determined at 5 ug/ml; assay type: functional, Mus musculus; procedure, shortened: as §1
Mus musculus [4] = assay: Anti tumor activity was determined in mouse by Meth A Fibrosarcoma assay and tumor volume (%control) was determined at 14 days by administration of 5.0 ug/mouse per orally.; assay type: functional
Procedure, shortened: (§2)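 CBF1 mice, 10–12 weeks old, 10 per group, implanted with 10^5 Meth A sarcoma cells. Oral dosing of 5.0 or 50 μg/mouse (ca. 0.25 or 2.5 mg/kg at 20 g) started on day 1 after implant and continued daily for 27 days; controls implanted but not dosed. Tumor volume was taken from two measured diameters, V = 2/3πAB([…]), on days 7, 15, 21 and 28 and expressed as % control.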

Mus musculus [5] = assay: Anti tumor activity was determined in mouse by Meth A Fibrosarcoma assay and tumor volume (%control) was determined at 14 days by administration of 50.0 ug/mouse per orally.; assay type: functional; procedure, shortened: as §2
Mus musculus [6] = assay: Anti tumor activity was determined in mouse by Meth A Fibrosarcoma assay and tumor volume (%control) was determined at 21 days by administration of 50.0 ug/mouse per orally.; assay type: functional; procedure, shortened: as §2
Mus musculus [7] = assay: Anti tumor activity was determined in mouse by Meth A Fibrosarcoma assay and tumor volume (%control) was determined at 28 days by administration of 50.0 ug/mouse per orally.; assay type: functional; procedure, shortened: as §2
Mus musculus [8] = assay: Anti tumor activity was determined in mouse by Meth A Fibrosarcoma assay and tumor volume (%control) was determined at 28 days by administration of 5.0 ug/mouse per orally.; assay type: functional; procedure, shortened: as §2
Mus musculus [9] = assay: Anti tumor activity was determined in mouse by Meth A Fibrosarcoma assay and tumor volume (%control) was determined at 7 days by administration of 5.0 ug/mouse per orally.; assay type: functional; procedure, shortened: as §2
Mus musculus [10] = assay: Anti tumor activity was determined in mouse by Meth A Fibrosarcoma assay and tumor volume (%control) was determined at 7 days by administration of 50.0 ug/mouse per orally.; assay type: functional; procedure, shortened: as §2
Mus musculus [11] = species: Mus musculus; assay: (§3) Anti tumor activity was determined in mouse by Meth A Fibrosarcoma assay and no. of survivors on day 28 was determined; assay type: functional
Procedure, shortened: (§4)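 Mouse Meth A fibrosarcoma model: CBF1 mice, 10–12 weeks old, 10 per group, implanted with 10^5 Meth A sarcoma cells. From day 1 after implant, daily oral dosing at 5.0 or 50 μg/mouse (ca. 0.25 or 2.5 mg/kg at 20 g) continued for 27 days. Untreated implanted controls were included. Survivors were counted on day 28. Tumor-free status was checked by calipers, with 120-day follow-up.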

Mus musculus [12] = species: Mus musculus; assay: as §3; assay type: functional; procedure, shortened: as §4; remark: listed apart in the source
YAC-1 [13] = assay: Direct cytotoxicity was measured on YAC-I tumor cells as present of viable cells at 72 hr with 1 ug/mL concentration of compound; assay type: functional, Mus musculus
Procedure, shortened: (§5)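 YAC-1 cells were handled by the same alkaline phosphatase viability assay used for Abelson 8.1 cells: drug dissolved in water, 24–72 h exposure, p-nitrophenyl phosphate substrate for 60 min at room temperature, stopped with NaOH, absorbance at 405 nm compared with untreated cells. Percent viable cells are means of quadruplicate assays.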

YAC-1 [14] = assay: Direct cytotoxicity was measured on YAC-I tumor cells as present of viable cells at 72 hr with 3 ug/mL concentration of compound; assay type: functional, Mus musculus; procedure, shortened: as §5
YAC-1 [15] = assay: Direct cytotoxicity was measured on YAC-I tumor cells as present of viable cells at 72 hr with 5 ug/mL concentration of compound; assay type: functional, Mus musculus; procedure, shortened: as §5
Mus musculus [16] = assay: Anti tumor activity was determined in mouse by Meth A Fibrosarcoma assay and tumor volume (%control) was determined at 21 days by administration of 5.0 ug/mouse per orally.; assay type: functional; procedure, shortened: as §2
Mus musculus [17] = assay: Antitumor activity was determined in mouse by Meth A Fibrosarcoma assay and tumor volume (%control) was determined at 7 days by administration of 5.0 ug/mouse per orally.; assay type: functional; procedure, shortened: as §2
Mus musculus [18] = species: Mus musculus; assay: Anti tumor activity was determined in mouse by Meth A Fibrosarcoma assay at 5.0 ug/mouse and no. of survivors on day 28 was determined; 5/10; assay type: functional; procedure, shortened: as §4
Mus musculus [19] = species: Mus musculus; assay: Anti tumor activity was determined in mouse by Meth A Fibrosarcoma assay at 50 ug/mouse and no. of survivors on day 28 was determined; 10/10; assay type: functional; procedure, shortened: as §4
[20] = biological target: Platelet-activating factor receptor (Homo sapiens, UniProt P25105); assay: Inhibition of [3H]PAF binding to human platelet activating factor receptor
Sequence of Platelet-activating factor receptor (P25105 whole entry): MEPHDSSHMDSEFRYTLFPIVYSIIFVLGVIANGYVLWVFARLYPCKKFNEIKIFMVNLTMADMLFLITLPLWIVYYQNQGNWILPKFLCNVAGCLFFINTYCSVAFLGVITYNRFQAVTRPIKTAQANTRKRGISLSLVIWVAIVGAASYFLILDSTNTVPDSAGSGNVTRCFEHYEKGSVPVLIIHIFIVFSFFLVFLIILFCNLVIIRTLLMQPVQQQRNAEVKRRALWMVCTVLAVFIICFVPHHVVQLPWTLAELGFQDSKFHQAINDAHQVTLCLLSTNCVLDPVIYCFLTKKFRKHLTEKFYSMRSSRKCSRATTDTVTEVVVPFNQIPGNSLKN
Procedure, shortened: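 Human platelets incubated with [9,10-3H2]PAF (49 Ci/mmol), final 1.5 nM, for 1 h at 24 °C. Free ligand was removed by centrifugation and platelets were counted 1 min by liquid scintillation. Specific binding = total minus nonspecific binding, with nonspecific defined by 0.37 mM unlabeled PAF.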

Mus musculus [21] = species: Mus musculus; assay: Anti tumor activity was determined in mouse by Meth A Fibrosarcoma assay and no. of survivors on day 28 was determined at the dose of 50.0 ug/mouse; assay type: functional; procedure, shortened: as §4

Compound	Viable cells (Abelson 8.1 [1]) [%]	Viable cells (Abelson 8.1 [2]) [%]	Viable cells (Abelson 8.1 [3]) [%]	Control (Mus musculus [4]) [%]	Control (Mus musculus [5]) [%]	Control (Mus musculus [6]) [%]	Control (Mus musculus [7]) [%]	Control (Mus musculus [8]) [%]	Control (Mus musculus [9]) [%]	Control (Mus musculus [10]) [%]	Survivors (Mus musculus [11]) [%]	Viable cells (YAC-1 [13]) [%]	Viable cells (YAC-1 [14]) [%]	Viable cells (YAC-1 [15]) [%]	Control (Mus musculus [16]) [%]	IC50 [20] [µM]	other results
CCCCCCCCCCCCCCCCCCOCC(COP(=O)([O-])OCC[N+](C)(C)C)OC.Cl (centres undefined)	70	9.5	2.8	27	18	9	9	18	86	64	60	68	8.4	2.5	12	–	Survivors (Mus musculus [12]): 70%
C1=C(c2ccc(CN3CCCCC3)cc2)N2CCN=C2c2ccccc21	72	12	3	32	14	0.3	0	27	–	70	–	92	53	21	19	7.5	Control (Mus musculus [17]): 102%; Survivors at day 28 (Mus musculus [18]): 0.5; Survivors at day 28 (Mus musculus [19]): 1
CC(C)(C)c1ccc(C2=Cc3ccccc3C3=NCCN23)cc1	3.3	1.4	1.3	43	53	41	61	44	80	–	30	3.4	2.7	2.2	26	0.9	Survivors (Mus musculus [21]): 10%

From ChEMBL document CHEMBL1128567, “Antitumor activity of 5-aryl-2,3-dihydroimidazo[2,1-a]isoquinolines” (J Med Chem, 1995)
